# Results published in ChEMBL document CHEMBL1811795, “Photolabile ubiquinone analogues for identification and characterization of quinone binding sites in proteins” (Bioorg Med Chem, 2010).
# Calls of active or inactive are those of the source. The calls are words filed in the database; no cut-off is given here.
# Columns and labels:
# [1] = system: Bacillus subtilis; assay: Inhibition of photo labeled detergent solubilized succinate:ubiquinone oxidoreductase activity in Bacillus subtilis measured in dark
# Outline: (§1)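 Purified Complex II (5 µM, detergent) with 10–75 µM azidoquinone in 50 mM potassium phosphate, 1 mM EDTA, pH 7.4, illuminated on ice with mid-wavelength UV at 7 cm; timed aliquots held dark on ice. SQR activity then measured within 1 h by DCPIP reduction with Q1 as acceptor.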
# [2] = system: Rhodobacter capsulatus; assay: Activity of Rhodobacter capsulatus NADH-ubiquinone oxidoreductase
# Outline: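 R. capsulatus membranes (aerobic, dark, 32 °C growth) assayed for NADH:quinone reductase at 25 °C: 50 mM Tris–Cl pH 8, 10 mM KCl, 5 mM MgCl2, 0.2 µg/mL gramicidin A, 150 µM NADH. Quinone varied 0.2–3 Km; Michaelis–Menten fit of initial rates gives apparent Km and Vmax. NADH oxidation read at 340 nm.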
# [3] = system: Escherichia coli; assay: Activity of Escherichia coli WrbA
# Outline: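 Purified E. coli WrbA in 20 mM potassium phosphate pH 7.2, room temperature, with 100 µM FMN, 200 µM NADH and 200 µM quinone; NADH oxidation followed at 340 nm; Vmax reported.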
# [4] = system: Bacillus subtilis; assay: Activity of Bacillus subtilis Succinate-ubiquinone oxidoreductase
# Outline: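 Purified detergent-solubilized B. subtilis Complex II ([…]): succinate-driven DCPIP reduction followed at 600 nm, 20 mM succinate, quinone (50 mM as printed) as primary acceptor, 50 mM potassium phosphate pH 7.4 with 1 mM KCN and 0.1 mM EDTA, room temperature, started by quinone; Vmax reported.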
# [5] = system: Rhodobacter capsulatus; assay: Inhibition of Rhodobacter capsulatus NADH-ubiquinone oxidoreductase using AzQ1 as substrate
# [6] = system: Rhodobacter capsulatus; assay: Inhibition of Rhodobacter capsulatus NADH-ubiquinone oxidoreductase using Q1 as substrate
# [7] = system: Rhodobacter capsulatus; assay: Inhibition of Rhodobacter capsulatus NADH-ubiquinone oxidoreductase using DMB as substrate
# [8] = system: Rhodobacter capsulatus; assay: Inhibition of Rhodobacter capsulatus NADH-ubiquinone oxidoreductase using AzQ0 as substrate
# [9] = system: Rhodobacter capsulatus; assay: Inhibition of Rhodobacter capsulatus NADH-ubiquinone oxidoreductase using Q0 as substrate
# [10] = system: Rhodobacter capsulatus; assay: Inhibition of Rhodobacter capsulatus NADH-ubiquinone oxidoreductase using DAzB as substrate
# [11] = system: Rhodobacter capsulatus; assay: Inhibition of NADH:ferricyanide reductase activity of Rhodobacter capsulatus NADH-ubiquinone oxidoreductase at 20 uM after 20 mins of UV-illumination
# [12] = system: Rhodobacter capsulatus; assay: Activity of Rhodobacter capsulatus NADH-ubiquinone oxidoreductase at 50 uM UV-illuminated compound
# Outline: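 R. capsulatus membranes incubated with 50 µM previously UV-illuminated azidoquinone, then NADH:O2 reductase (NADH oxidase) activity measured. Runs without additions and with the unmodified quinone were done in parallel.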
# [13] = system: Rhodobacter capsulatus; assay: Inhibition of NADH:Q1 reductase activity of Rhodobacter capsulatus NADH-ubiquinone oxidoreductase at 20 uM; settings: TDE = time-dependent effect
# Outline: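 Membranes in Buffer A (50 mM Bis–Tris propane pH 6.8, 20 mM KCl, 10 mM MgCl2) at 1 mg/mL protein, preincubated 5 min dark with ~20 µM azidoquinone, UV-illuminated up to 10 min at 7 cm, 4 °C. NADH:Q1 reductase then read at 340 nm, 25 °C, pH 8.0 Tris–Cl with 5 mM KCN, 100 µM Q1, 150 µM NADH.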
# [14] = system: Bacillus subtilis; assay: Inhibition of Bacillus subtilis Succinate-ubiquinone oxidoreductase using Q1 as substrate
# Outline: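 Purified B. subtilis Complex II (from a strain overproducing it, solubilised in dodecylmaltoside), 5 µM, in 50 mM potassium phosphate, 1 mM EDTA, pH 7.4. Illuminated on ice with mid-wavelength UV at 7 cm, with 10–75 µM azidoquinone. Samples held dark on ice, then assayed within 1 h: succinate:Q1 reductase, read as DCPIP reduction at 600 nm, room temperature.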
# [15] = system: Rhodobacter capsulatus; assay: Inhibition of NADH:Q1 reductase activity of Rhodobacter capsulatus NADH-ubiquinone oxidoreductase at 20 uM after 5 mins of UV-illumination
# Outline: (§2)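 R. capsulatus membranes, 1 mg/mL protein in Bis–Tris propane buffer pH 6.8, preincubated 5 min in the dark with about 20 µM azidoquinone. Then illuminated with mid-wavelength UV at 7 cm, 4 °C, in a quartz cuvette. Where stated, 5 µM NADH was added (with KCN) before illumination. NADH:Q1 reductase assayed straight after: 340 nm, 25 °C, Tris–Cl pH 8.0, 5 mM KCN, 100 µM Q1, 150 µM NADH, gramicidin.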
# [16] = system: Rhodobacter capsulatus; assay: Inhibition of NADH:Q1 reductase activity of Rhodobacter capsulatus NADH-ubiquinone oxidoreductase at 20 uM after 5 mins of UV-illumination in presence of 5 uM NADH; outline: as §2
# [17] = Photo stability of the compound assessed as decomposition at 500 uM after 10 mins of UV-illumination; format: physicochemical
# [18] = system: Rhodobacter capsulatus; assay: Activity of Rhodobacter capsulatus NADH-ubiquinone oxidoreductase at 50 uM post UV-illuminated compound
# [19] = system: Bacillus subtilis; assay: Inhibition of Bacillus subtilis Succinate-ubiquinone oxidoreductase using Q0 as substrate
# Outline: (§3)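 Succinate:quinone reductase of purified B. subtilis Complex II, read as DCPIP reduction at 600 nm. Conditions: 20 mM succinate, 50 mM potassium phosphate pH 7.4, 1 mM KCN, 0.1 mM EDTA, room temperature, quinone starting the reaction. HQNO added at 10 µM final; percent inhibition recorded.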
# [20] = system: Escherichia coli; assay: Inhibition of photo labeled Escherichia coli WrbA activity at 50 uM; settings: TDE = time-dependent effect
# Outline: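 WrbA (10 µM) with 50 µM azidoquinone in 20 mM potassium phosphate pH 7.2, on ice, under mid-wavelength UV light at 7 cm; aliquots taken over time and kept dark on ice. Activity then read within 1 h as NADH oxidation at 340 nm with 100 µM FMN, 200 µM NADH and 200 µM quinone.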
# [21] = system: Bacillus subtilis; assay: Inhibition of photo labeled detergent solubilized succinate:ubiquinone oxidoreductase activity of respiratory chain in Bacillus subtilis after 5 mins of UV-illumination; outline: as §1
# [22] = system: Bacillus subtilis; assay: Inhibition of Bacillus subtilis Succinate-ubiquinone oxidoreductase using AzQ0 as substrate; outline: as §3
Structure (SMILES),inhibition [1],Km [2],Vmax [2],Vmax (microM/min/mg) [3],Vmax (microM/min/mg) [4],further results
CC1=CC(=O)C=C(C)C1=O,inactive,100 µM,0.35 µmol/min/mg,546,3.99,–
C/C=C(\C)[C@H](O)[C@H](C)/C=C(C)/C=C/C/C(C)=C/Cc1nc(OC)c(OC)c(O)c1C,–,–,–,–,–,Imax [5]: 79%; Imax [6]: 73%; Imax [7]: 75%; Imax [8]: 68%; Imax [9]: 68%; Imax [10]: 71%
COC1=C(OC)C(=O)C(CCCCCN=[N+]=[N-])=C(C)C1=O,inactive,21 µM,0.35 µmol/min/mg,–,2.57,inhibition [11]: inactive; inhibition [12]: 20%; inhibition [13]: tde
COC1=C(OC)C(=O)C(CC=C(C)C)=C(C)C1=O,inactive,23 µM,0.67 µmol/min/mg,< 10,2.52,Imax [14]: 90%
C=C(C)[C@H]1Cc2c(ccc3c2O[C@@H]2COc4cc(OC)c(OC)cc4[C@@H]2C3=O)O1,–,–,–,–,–,Imax [5]: 79%; Imax [6]: 68%; Imax [7]: 63%; Imax [8]: 53%; Imax [9]: 48%; Imax [10]: 53%
[N-]=[N+]=NC1=CC(=O)C=CC1=O,–,–,–,–,–,inhibition [15]: Active; inhibition [16]: Active
CC1=CC(=O)C(N=[N+]=[N-])=C(C)C1=O,inactive,86 µM,0.59 µmol/min/mg,464,4.72,Stability [17]: Unstable; inhibition [18]: inactive
COC1=C(OC)C(=O)C(C)=CC1=O,inactive,75 µM,0.37 µmol/min/mg,684,2.19,Imax [19]: 88%
COC1=C(OC)C(=O)C(N=[N+]=[N-])=C(C)C1=O,inactive,52 µM,0.58 µmol/min/mg,724,3.72,inhibition [20]: tde; Stability [17]: Stable; inhibition [12]: 20%; inhibition [21]: Active; Imax [22]: 89%
